Results reported in the RNAGym collection of RNA variant scans (doi:10.1002/anie.201605470).

B1: Osa-1-4 twister ribozyme (parent)
chain: CCGCCUAACACUGCCAAUGCCGGUCCCAAGCCCGGAUAAAAGUGGAGGGGGCGG

Variants of: B1
Assay: self-cleavage, relative activity (ratio to wild type); higher = more cleavage; co-transcriptional
Outline: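 A DNA template for a 54-nucleotide Oryza sativa twister ribozyme was synthesised with 97 % wild-type base and 1 % of each other base at the 48 positions downstream of the cleavage site. It was transcribed in vitro for 2 h at 37 °C, allowing co-transcriptional self-cleavage, then reverse-transcribed with a template-switching oligonucleotide, PCR-amplified and deep-sequenced. Cleavage status was scored from reads with or without upstream sequence. Relative activity is fraction cleaved normalised to wild type.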

Row | Variant | self-cleavage
1 | C27U G13U | 0.01
2 | C27U G13C | 0.01
3 | C27U G13A | 0.04
4 | C27U G22A | 0.12
5 | C27U G22U | 0.06
6 | C27U G22C | 0.03
7 | A28C A41G | 0.82
8 | A28C A41U | 0.98
9 | A28C A41C | 0.91
10 | A28C | 1
11 | C27G U18A | 0.09
12 | C27G U18C | 0.09
13 | C27G U18G | 0.17
14 | A28C C9U | 0.8
15 | A28C C9G | 0.67
16 | A28C C9A | 0.42
17 | C27G G50C | 0.05
18 | C27G G50U | 0.07
19 | C27U G30U | 0.05
20 | C27U G30C | 0.02
21 | C27U G30A | 0.02
22 | C27U U24G | 0.01
23 | C27U U24A | 0.04
24 | C27U U24C | 0.06

Row | Variant | self-cleavage
25 | C27U U18C | 0.21
26 | C27U U18G | 0.37
27 | C27U U18A | 0.24
28 | C27G U43A | 0.08
29 | C27G U43C | 0.06
30 | C27G U43G | 0.06
31 | C27U U12C | 0.07
32 | C27U U12A | 0.1
33 | C27U U12G | 0.07
34 | A28C C31A | 0.04
35 | A28C C31U | 0.84
36 | A28C C31G | 0.09
37 | C27U G45U | 0.04
38 | C27U G45C | 0.04
39 | C27U G45A | 0.05
40 | A28C A39G | 0.99
41 | A28C A39U | 1
42 | A28C A39C | 0.93
43 | C27U G23U | 0.03
44 | C27U G23C | 0.03
45 | C27U G23A | 0.07
46 | C27U U37G | 0.37
47 | C27U U37C | 0.32
48 | C27U U37A | 0.16

Row | Variant | self-cleavage
49 | C27U G50U | 0.12
50 | C27U G50A | 0.18
51 | C27U G50C | 0.09
52 | A28C A29U | 0.09
53 | A28C A29C | 0.05
54 | A28C A29G | 0.16
55 | C27U G48C | 0.05
56 | C27U G48U | 0.03
57 | C27U G48A | 0.04
58 | A28C C21A | 0.53
59 | A28C C21U | 1
60 | A28C C21G | 0.09
61 | A28C C25G | 0.09
62 | A28C C25A | 0.09
63 | A28C C25U | 0.91
64 | A28C A7G | 0.2
65 | A28C A7U | 0.07
66 | A28C A7C | 0.06
67 | A28C C15U | 0.33
68 | A28C C15A | 0.35
69 | A28C C15G | 0.32
70 | C27U C32A | 0.04
71 | C27U C32U | 0.06
72 | C27U C32G | 0.05

Row | Variant | self-cleavage
73 | C27U C33G | 0.05
74 | C27U C33U | 0.13
75 | C27U C33A | 0.05
76 | C27U C9A | 0.02
77 | C27U C9G | 0.09
78 | C27U C9U | 0.1
79 | A28C C11U | 0.91
80 | A28C C11G | 0.21
81 | A28C C11A | 0.71
82 | C27U G19U | 0.05
83 | C27U G19C | 0.04
84 | C27U G19A | 0.08
85 | C27G G51A | 0.05
86 | C27G G51C | 0.02
87 | C27G G51U | 0.04
88 | A28C A46G | 0.07
89 | A28C A46U | 0.07
90 | A28C A46C | 0.06
91 | C27U G53A | 0.12
92 | C27U G53U | 0.08
93 | C27U G53C | 0.05
94 | C27U G47A | 0.88
95 | C27U G47U | 0.11
96 | C27U G47C | 0.42

Row | Variant | self-cleavage
97 | C27U G49C | 0.04
98 | C27U G49A | 0.05
99 | C27U G49U | 0.04
100 | C27U G34A | 0.18
101 | C27U G34C | 0.08
102 | C27U G34U | 0.15
103 | C27U G54A | 0.14
104 | C27U G54U | 0.31
105 | C27U G54C | 0.12
106 | A28C C20G | 0.31
107 | A28C C20U | 1.01
108 | A28C C20A | 0.94
109 | A28C C27A | 0.09
110 | A28C C27G | 0.05
111 | A28C C27U | 0.11
112 | C27U U43C | 0.1
113 | C27U U43A | 0.11
114 | C27U U43G | 0.08
115 | C27G G53U | 0.03
116 | C27G G53C | 0.02
117 | C27G G53A | 0.06
118 | A28C A40G | 0.68
119 | A28C A40U | 0.55
120 | A28C A40C | 0.08

Row | Variant | self-cleavage
121 | C27U | 0.33
122 | A28C C26A | 0.05
123 | A28C C26U | 0.78
124 | A28C C26G | 0.09
125 | A28C A36C | 0.64
126 | A28C A36U | 1.02
127 | A28C A36G | 1
128 | A28C A38G | 1.01
129 | A28C A38U | 0.97
130 | A28C A38C | 0.98
131 | C27U G42C | 0.07
132 | C27U G42A | 0.08
133 | C27U G42U | 0.03
134 | C27U C31G | 0.06
135 | C27U C31A | 0.02
136 | C27U C31U | 0.07
137 | C27U C52A | 0.21
138 | C27U C52U | 0.37
139 | C27U C52G | 0.25
140 | C27G U24G | 0.02
141 | C27G U24C | 0.04
142 | C27G U24A | 0.03
143 | C27U G35U | 0.19
144 | C27U G35C | 0.06

Row | Variant | self-cleavage
145 | C27U G35A | 0.31
146 | A28C C32A | 0.08
147 | C27G U37A | 0.08
148 | C27G U37C | 0.1
149 | C27G U37G | 0.16
150 | C27U G51U | 0.07
151 | C27U G51C | 0.04
152 | C27U G51A | 0.11
153 | C27G G54U | 0.12
154 | C27G G54A | 0.06
155 | C27G G54C | 0.04
156 | A28C C14U | 0.46
157 | A28C C14A | 0.09
158 | A28C C14G | 0.17
159 | C27G U12G | 0.06
160 | C27G U12A | 0.05
161 | C27G U12C | 0.05
162 | C27U G44U | 0.12
163 | C27U G44C | 0.1
164 | C27U G44A | 0.08
165 | A28C A8U | 0.1
166 | A28C A8C | 0.09
167 | A28C A8G | 0.17
